# Screens (PubChem BioAssay)
# Sampled rows, rich in hits. Any-hit rate of the full collection: about 1.3%.
# Keap1 Nrf2 FP: Keap1-Nrf2 protein-protein interaction inhibitors, primary screen, biochemical, fluorescence polarization, single point. Kelch-like ECH-associated protein 1 (Homo sapiens), Q14145. Keap1 Kelch-Nrf2 peptide fluorescence polarization, 1536-well. inhibition, % at 9.4 µM. 340,000 tested, 0.15% active. AID 504523, 2011; in the data active means inhibition above about 12%;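 further: human Keap1 Kelch domain with fluorescein labeled Nrf2 9mer peptide probe; 0% = neutral control wells and 100% = peptide positive control; higher means more block of Keap1 binding to Nrf2 peptide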
# EBV gp42 block: Epstein-Barr virus gp42 inhibitors, primary screen, biochemical, uHTS, fluorescence polarization; Fluorescence polarization binding assay, mP read-out; Glycoprotein 42 (Epstein-Barr virus (strain AG876)), Q1HVG2; inhibition, % (tested at 21.74 µM); 220,000 tested, 0.42% active; in the data active means inhibition above about 50%
# GRK2 aptamer HTS: compounds blocking aptamer binding on GRK2 – biochemical, human GRK2, bead flow cytometry, HTS, primary screen; FAM-aptamer displacement from GRK2; inhibition of aptamer binding, % at 10 µM; 330,000 tested, 0.59% active; AID 488847, 2010;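 active means inhibition of aptamer binding above 40%, roughly 3 SD of noise, on plates passing a quality check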;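 further: median bead fluorescence of bound FAM aptamer so fluorescent compounds give negative values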
# Target sequence (P25098 whole entry, looked up): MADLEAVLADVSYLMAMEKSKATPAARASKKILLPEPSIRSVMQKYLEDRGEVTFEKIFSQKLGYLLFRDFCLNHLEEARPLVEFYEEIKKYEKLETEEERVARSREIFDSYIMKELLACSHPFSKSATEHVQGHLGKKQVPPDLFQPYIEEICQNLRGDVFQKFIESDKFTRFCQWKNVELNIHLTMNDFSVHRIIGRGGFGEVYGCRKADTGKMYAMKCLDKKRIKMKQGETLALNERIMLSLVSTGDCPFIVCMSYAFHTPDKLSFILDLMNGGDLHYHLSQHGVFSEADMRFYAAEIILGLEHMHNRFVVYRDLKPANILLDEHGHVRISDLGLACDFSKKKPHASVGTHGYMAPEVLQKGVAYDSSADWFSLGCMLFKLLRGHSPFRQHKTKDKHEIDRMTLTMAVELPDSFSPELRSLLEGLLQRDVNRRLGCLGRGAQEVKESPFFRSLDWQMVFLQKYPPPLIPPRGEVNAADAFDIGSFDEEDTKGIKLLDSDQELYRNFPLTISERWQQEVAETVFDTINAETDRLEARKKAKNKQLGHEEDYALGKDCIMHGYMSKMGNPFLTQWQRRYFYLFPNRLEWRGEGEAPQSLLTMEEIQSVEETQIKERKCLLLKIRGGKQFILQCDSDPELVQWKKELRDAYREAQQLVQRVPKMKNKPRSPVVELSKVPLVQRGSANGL
# MEX-5 binding: MEX-5 zinc finger RNA-binding disruptors – biochemical, C. elegans, fluorescence polarization, MLPCN library, primary screen. Zinc finger protein mex-5 (Caenorhabditis elegans), Q9XUB2. MEX-5/FITC-TCR2 RNA binding; stronger effect = lower value. activity score (negative = inhibition of binding), % at 10 µM. 300,000 tested, 0.38% active. AID 1832, 2009;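 active means inhibition past about -25% in most replicates, and total fluorescence under double the plate's negative control median, limit read from the data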;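 further: 0% = DMSO and -100% = 5 µM competing unlabeled TCR2 RNA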
# T cell modulator: modulators of CD8 T cell-vesicle binding, primary screen, mouse 2C CD8+ T cells, flow cytometry | response (vesicle binding), % at 7 µM | 2C CD8+ T cell-vesicle binding; stronger effect = lower value | 330,000 tested, 0.068% active;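 active means response, share of CD8 T cells binding vesicles, and their 90th percentile fluorescence all below set limits, cut at about 80% in these data, passing the limit was not always enough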;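 further: values below 100% mean blocked vesicle binding to the CD8+ T cells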
#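 Assay system – 2C mouse CD8+ T cells · Also added – QL9-loaded Drosophila micro-vesicles · Timing – Cell–vesicle co-incubation 1.5 h at 37 °C, staining 20 min on ice · Signal – flow cytometry of vesicle-bound cells · Measure – percent CD8+ FL2 mean versus row control · Controls – Peptide-free naked vesicles (low) and QL9 vesicles with 0.7% DMSO vehicle (high)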
# LANA DNA inh: inhibitors of KSHV C-LANA binding to DNA, primary screen, biochemical, fluorescence polarization, FAM-LBS DNA, MBP-C-LANA, single point; Kaposi's sarcoma herpesvirus LANA C-terminal domain (residues 932-1162) DNA binding; inhibition, % at 9 µM; 340,000 tested, 0.078% active;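 active means highest replicate inhibition at or above 60% at 9 µM, even if other replicates fall short; inactive means all replicates below 60% inhibition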;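 further: 0% = neutral control wells and 100% = 4 µM acridine orange control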
# GRK2 inh confirm: GRK2 aptamer-displacing inhibitors, retest, confirmation, biochemical, cherry pick 1, bead flow cytometry; shares compounds with GRK2 aptamer HTS; bead-bound GRK2, FAM-aptamer displacement; aptamer displacement, % at 10 µM; 2,000 tested, 4% active;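 active means aptamer displacement above 40%, near three times the noise of non-fluorescent compounds, on plates passing quality checks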;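 further: negative values mostly reflect intrinsic compound fluorescence rather than true enhancement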
# Aptamer quench SP: aptamer fluorescence quenching in GRK2 counter-screen. shares compounds with GRK2 aptamer HTS. 2,000 tested, under 10 active. Carboxyfluorescein RNA aptamer on beads, flow cytometry quenching; stronger effect = lower value. fluorescence response (% of DMSO), % at 10 µM;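 active means compounds that quench the bead-bound fluorescent RNA probe, cutting fluorescence to under half of the solvent control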;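 further: counterscreen run without GRK2 so only probe quenching by compound is measured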
# GRK2 confirm 2: GRK2 aptamer-displacing inhibitors, hit retest, confirmation, biochemical, cherry pick 2, bead flow cytometry. inhibition of aptamer binding, % at 10 µM. AID 504782, 2011. bead-bound GRK2, FAM-aptamer displacement. shares compounds with GRK2 aptamer HTS. 360 tested, under 10 active;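 active means inhibition of aptamer binding above 40%, about triple the noise seen with nonglowing compounds, on plates passing quality control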;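 further: negative values mostly come from compounds that fluoresce themselves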
# FAM quench CP2: quenches fluorescent RNA aptamer, GRK2 hit artifact. shares compounds with GRK2 aptamer HTS. carboxyfluorescein RNA aptamer beads, flow cytometry quenching; stronger effect = lower value. fluorescence response vs DMSO, % at 10 µM. 360 tested, under 10 active;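 active means response vs DMSO under 50%, meaning signal dropped by over half, treated as fluorescence quencher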;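 further: labelled aptamer on streptavidin beads without GRK2 as a quench counter-screen; 100% = bead fluorescence of DMSO wells and lower means quenching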
# Active calls of the source: *; i = inactive; nt = not tested or not shown.
SMILES,Keap1 Nrf2 FP,EBV gp42 block,GRK2 aptamer HTS,MEX-5 binding,T cell modulator,LANA DNA inh,GRK2 inh confirm,Aptamer quench SP,others
COc1cc(-c2ccc3c(=O)c4ccccc4sc3c2)cc(OC)c1OC,-6,nt,100*,nt,i,1,nt,nt,GRK2 confirm 2=-11;FAM quench CP2=99
CCc1ccccc1NC(=O)CCS(=O)(=O)c1ccc(C)cc1,2,nt,0,3,173,1,nt,nt,
CC(=O)c1c(C)[nH]c(-c2ccccc2)c1C,-1,-14,0,3,851,0,nt,nt,
O=C(O)CC/C(=C\c1ccc(N2CCCC2)c([N+](=O)[O-])c1)c1nc2ccccc2s1,-5,0,71*,1,562,-2,-5,100,
O=C(CN1C(=O)COc2ccc(S(=O)(=O)N3CCOCC3)cc21)Nc1cccc(Cl)c1,2,nt,66*,-2,404,0,-5,101,
CCCCn1c(CNC(=O)C(C)(C)C)nc2ccccc21,-2,-7,83*,1,786,0,-1,100,
Cc1ccc(C(=O)Nc2cccc(-c3ccc(N4CCOCC4)nn3)c2)cc1[N+](=O)[O-],-5,nt,0,-2,424,0,nt,nt,
Cc1ccccc1-c1nc(CS(=O)(=O)CC(=O)NCc2ccc3c(c2)OCO3)c(C)o1,-1,-5,83*,-2,601,0,0,89,GRK2 confirm 2=11;FAM quench CP2=97
CCCCn1c(N)c(N(Cc2ccccc2OC)C(=O)CCC(C)C)c(=O)[nH]c1=O,-5,nt,4,0,309,1,nt,nt,
Cc1c(NC(=O)Nc2ccc([N+](=O)[O-])cc2)c(=O)n(-c2ccccc2)n1C,0,nt,0,1,171,0,nt,nt,
COc1ccc(S(=O)(=O)Nc2cccc3c2O[C@H](CN(C)C)[C@@H](C)CN([C@H](C)CO)C3=O)cc1,2,nt,1,nt,367,4,nt,nt,
Nc1c(C(=O)c2ccc(Cl)cc2)sc2c1c(=O)[nH]c(=O)n2-c1ccccc1,-2,-3,100*,-3,398,1,nt,nt,GRK2 confirm 2=-5;FAM quench CP2=99
COc1cc(/C=N/Nc2ccc(C(=O)O)cc2)cc(OC)c1OC,-4,-10,1,-1,684,0,nt,nt,
CC(=O)c1ccc(NC(=O)c2c(C)nn(-c3ccccc3)c2Cl)cc1,-1,12,3,-1,i,0,nt,nt,
COc1ccc(NC(=O)CSc2ccc3nnc(CCNC(=O)c4ccccc4)n3n2)cc1,2,nt,0,-4,319,-1,nt,nt,
O=C(NC1CCCc2ccccc21)C1CCN(c2nnc(-n3cccc3)s2)CC1 (stereo unspecified),3,-10,0,-4,183,2,-3,98,
O=C(NCc1ccco1)c1cccc(NC(=O)c2ccco2)c1,-2,-17,0,4,351,1,-3,101,
O=S(=O)(c1ccc(-c2nnc(SCc3ccccc3)o2)cc1)N1CCCC1,-1,-2,0,-2,447,-1,nt,nt,
C/C(=N\Nc1nc2c(s1)CCCC2)c1ccc(Cl)cc1,-1,-13,0,-3,133,59,nt,nt,
CC(OCC(O)CN1CCCCC1CCO)c1ccc(Cl)cc1 (stereo unspecified),-2,nt,75*,2,362,-1,-7,93,
CCc1c(C)nc2c(-c3ccccc3)c(-c3ccccc3)[nH]n2c1=O,-2,nt,1,1,204,1,nt,nt,
COc1cc(/C=N/Nc2ccc(C(=O)O)cc2)ccc1O,-5,-12,41*,-4,334,4,26,90,
COc1cc(C2C(=O)N(C3CCCC3)CC(=O)N2Cc2ccco2)ccc1OC(C)C (stereo unspecified),-7,-7,58*,4,610,0,-1,99,
COc1ccccc1C(=O)COC(=O)c1cccc(-n2cnnn2)c1,-5,nt,0,nt,648,-1,nt,nt,
CC(C)Cc1nc2oc3c(=O)[nH]cnc3c2c2c1CCCC2,-11,-10,0,2,205,0,nt,nt,
SMILES,Keap1 Nrf2 FP,EBV gp42 block,GRK2 aptamer HTS,MEX-5 binding,T cell modulator,LANA DNA inh,GRK2 inh confirm,Aptamer quench SP,others
CCCNC(=O)C(Cc1cccc(C#N)c1)NC(=O)c1ccc(C#N)cc1 (stereo unspecified),-3,nt,82*,nt,353,-2,1,96,
CCOC(=O)CCC(=O)Nc1ncnc2c1C(c1ccccc1)c1c(ccc3ccccc13)O2 (stereo unspecified),-9,nt,4,nt,467,3,nt,nt,
Cc1cccc(C(=O)O/N=C(\N)c2ccc(Br)cc2)c1,-1,-10,2,1,204,1,nt,nt,
O=C(COC(=O)Cc1ccc(-c2ccccc2)cc1)NCc1ccc(F)cc1,1,-14,8,0,335,1,-1,99,
c1ccc(CSc2nnc(Cc3ccccc3)o2)cc1,4,2,0,1,343,0,nt,nt,
COCc1nnc(NC(=O)CCS(=O)(=O)c2ccccc2)s1,-2,nt,6,-1,186,1,7,98,
C=C(C)CCOC(=O)C(CC(=O)O)NCc1ccco1 (stereo unspecified),-5,-4,43*,-1,0,3,9,149,
O=C(NCc1cccnc1)C1CCCN(Cc2cnn(-c3ccccc3)c2-n2cccc2)C1 (stereo unspecified),4,-1,0,0,378,-1,-1,103,
COc1ccc(N2CCN(C(=O)NC(=O)c3ccccc3)CC2)cc1,0,nt,57*,2,151,9,nt,nt,GRK2 confirm 2=5;FAM quench CP2=96
O=C(Nc1cc(C(=O)N2CCOCC2)cc(C(=O)N2CCOCC2)c1)c1cc(F)c(F)cc1Cl,-5,9,27,2,555,1,-2,103,
COc1ccc(N(CC(=O)NCc2ccccc2)C(=O)CCC(=O)Nc2cc(C)ccn2)c(OC)c1,0,-6,0,nt,119,0,nt,nt,
CCC(C)c1ccccc1N=Cc1ccc2c(c1)OCO2 (stereo unspecified),-1,nt,0,2,233,-1,nt,nt,
CN(Cc1cccnc1)Cc1c(C(=O)N2CCc3ccccc3C2)nc2ccc(Cl)cn12,-5,-3,93*,0,223,2,-1,100,
